Key:
Candida albicans [1] = test: Antifungal activity against Candida albicans in yeast extract-peptone-glucose medium at 238 ug/ml after 48 hrs by disc diffusion assay; type: functional; conditions: read-out: DIZ
Outline: (§1)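 C. albicans cells at a set number were spread on YEPD agar, either plain or containing the cell-wall disruptant named in the line (SDS, Congo red or calcofluor white). Compound solution, or the reference solvent as control, was spotted onto 0.5 cm discs placed on the lawn. Plates were incubated at 30 °C and the inhibition zone diameter was measured.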

Candida albicans [2] = test: Antifungal activity against Candida albicans in yeast extract-peptone-glucose medium at 238 ug/ml after 48 hrs by disc diffusion assay in presence of 150 ug/ml of congo red; type: functional; outline: as §1
Escherichia coli [3] = test: Antibacterial activity against Escherichia coli harboring ampicillin-resistance gene encoding plasmid at 238 ug/ml after 24 hrs by disc diffusion assay; type: functional; conditions: read-out: DIZ
Outline: (§2)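 Disc diffusion used an E. coli strain carrying a plasmid that encodes an ampicillin-resistance gene. Inhibition zone diameters were recorded and compared against the corresponding solvent controls.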

Candida albicans [4] = test: Antifungal activity against Candida albicans in yeast extract-peptone-glucose medium at 238 ug/ml after 48 hrs by disc diffusion assay in presence of 0.01% of sodium dodecylsulphate; type: functional; conditions: read-out: DIZ; outline: as §1
Candida albicans [5] = test: Antifungal activity against Candida albicans in yeast extract-peptone-glucose medium at 238 ug/ml after 48 hrs by disc diffusion assay in presence of […]; type: functional
Outline: (§3)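 This is a C. albicans disc diffusion on YEPD agar containing rhodamine 6G, a substrate of the Cdr1p/Cdr2p ATP-dependent efflux pumps, to test for enhanced R6G toxicity. A set number of cells was spread, and 0.5 cm discs were spotted with compound solution or reference solvent. Plates were incubated at 30 °C and the zone diameter was measured.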

Candida albicans [6] = test: Antifungal activity against Candida albicans in yeast extract-peptone-glucose medium at 187 ug/ml after 48 hrs by disc diffusion assay in presence of 150 ug/ml of congo red; type: functional; outline: as §1
Candida albicans [7] = test: Antifungal activity against Candida albicans in yeast extract-peptone-glucose medium at 187 ug/ml after 48 hrs by disc diffusion assay in presence of […]; type: functional; outline: as §3
Candida albicans [8] = test: Antifungal activity against Candida albicans in yeast extract-peptone-glucose medium at 187 ug/ml after 48 hrs by disc diffusion assay; type: functional; conditions: read-out: DIZ; outline: as §1
Escherichia coli [9] = test: Antibacterial activity against Escherichia coli harboring ampicillin-resistance gene encoding plasmid at 187 ug/ml after 24 hrs by disc diffusion assay; type: functional; conditions: read-out: DIZ; outline: as §2
Candida albicans [10] = test: Antifungal activity against Candida albicans in yeast extract-peptone-glucose medium at 187 ug/ml after 48 hrs by disc diffusion assay in presence of 100 ug/ml of calcofluor white; type: functional; outline: as §1
Candida albicans [11] = test: Antifungal activity against Candida albicans in yeast extract-peptone-glucose medium at 187 ug/ml after 48 hrs by disc diffusion assay in presence of 0.01% of sodium dodecylsulphate; type: functional; conditions: read-out: DIZ; outline: as §1
Candida albicans [12] = test: Antifungal activity against Candida albicans in yeast extract-peptone-glucose medium at 545 ug/ml after 48 hrs by disc diffusion assay in presence of 150 ug/ml of congo red; type: functional
Outline: (§4)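 C. albicans cells were spread at a set number over YEPD agar containing the additive named in the line. Discs 0.5 cm across were placed on the lawn and spotted with test compound solution or reference solvent. Plates were incubated at 30 °C. The inhibition zone diameter was measured in mm and compared with the solvent-control disc.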

Candida albicans [13] = test: Antifungal activity against Candida albicans in yeast extract-peptone-glucose medium at 545 ug/ml after 48 hrs by disc diffusion assay; type: functional; conditions: read-out: DIZ; outline: as §1
Candida albicans [14] = test: Antifungal activity against Candida albicans in yeast extract-peptone-glucose medium at 545 ug/ml after 48 hrs by disc diffusion assay in presence of 0.01% of sodium dodecylsulphate; type: functional; conditions: read-out: DIZ; outline: as §1
Candida albicans [15] = test: Antifungal activity against Candida albicans in yeast extract-peptone-glucose medium at 545 ug/ml after 48 hrs by disc diffusion assay in presence of 100 ug/ml of calcofluor white; type: functional; outline: as §4
Candida albicans [16] = test: Antifungal activity against Candida albicans in yeast extract-peptone-glucose medium at 545 ug/ml after 48 hrs by disc diffusion assay in presence of 150 ug/ml of rhodamine 6G; type: functional; outline: as §4
Escherichia coli [17] = test: Antibacterial activity against Escherichia coli harboring ampicillin-resistance gene encoding plasmid at 545 ug/ml after 24 hrs by disc diffusion assay; type: functional; conditions: read-out: DIZ; outline: as §2
Candida albicans [18] = test: Antifungal activity against Candida albicans in yeast extract-peptone-glucose medium at 600 ug/ml after 48 hrs by disc diffusion assay; type: functional; conditions: read-out: DIZ
Outline: (§5)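 Solid-phase assay on YEPD agar spread with a set number of C. albicans cells. Compound solution and reference solvent spotted onto 0.5 cm discs. Plates incubated at 30 °C, and inhibition zone diameter measured against solvent control.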

Candida albicans [19] = test: Antifungal activity against Candida albicans in yeast extract-peptone-glucose medium at 600 ug/ml after 48 hrs by disc diffusion assay in presence of 100 ug/ml of calcofluor white; type: functional
Outline: (§6)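 Disc diffusion on YEPD agar containing a cell-wall-disrupting agent (SDS, Congo red or calcofluor white) and spread with a set number of C. albicans cells. Compound and reference solvent spotted on 0.5 cm discs. Incubated at 30 °C, then inhibition zone diameter measured against solvent.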

Candida albicans [20] = test: Antifungal activity against Candida albicans in yeast extract-peptone-glucose medium at 600 ug/ml after 48 hrs by disc diffusion assay in presence of 0.01% of sodium dodecylsulphate; type: functional; conditions: read-out: DIZ; outline: as §6
Candida albicans [21] = test: Antifungal activity against Candida albicans in yeast extract-peptone-glucose medium at 600 ug/ml after 48 hrs by disc diffusion assay in presence of 150 ug/ml of congo red; type: functional; outline: as §6
Candida albicans [22] = test: Antifungal activity against Candida albicans in synthetic dextrose minimal medium after 48 hrs by ELISA based serial dilution method
Candida albicans [23] = test: Antifungal activity against Candida albicans in yeast extract-peptone-glucose medium at 600 ug/ml after 48 hrs by disc diffusion assay in presence of […]; type: functional; conditions: in the assay text read “20 ug/ml” for “150 ug/ml”
Outline: (§7)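 Tests whether compounds enhance the toxicity of rhodamine 6G, a substrate of the Cdr1p/Cdr2p drug pumps. YEPD agar containing R6G spread with C. albicans. Compound and solvent spotted on 0.5 cm discs, incubated at 30 °C, and zone diameter read relative to solvent control.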

Escherichia coli [24] = test: Antibacterial activity against Escherichia coli harboring ampicillin-resistance gene encoding plasmid at 600 ug/ml after 24 hrs by disc diffusion assay; type: functional; conditions: read-out: DIZ; outline: as §2
Candida albicans [25] = test: Antifungal activity against Candida albicans in yeast extract-peptone-glucose medium at 357 ug/ml after 48 hrs by disc diffusion assay; type: functional; conditions: read-out: DIZ; outline: as §1
Candida albicans [26] = test: Antifungal activity against Candida albicans in yeast extract-peptone-glucose medium at 357 ug/ml after 48 hrs by disc diffusion assay in presence of 100 ug/ml of calcofluor white; type: functional; outline: as §1
Candida albicans [27] = test: Antifungal activity against Candida albicans in yeast extract-peptone-glucose medium at 357 ug/ml after 48 hrs by disc diffusion assay in presence of 150 ug/ml of congo red; type: functional; outline: as §1
Escherichia coli [28] = test: Antibacterial activity against Escherichia coli harboring ampicillin-resistance gene encoding plasmid at 357 ug/ml after 24 hrs by disc diffusion assay; type: functional; conditions: read-out: DIZ; outline: as §2
Candida albicans [29] = test: Antifungal activity against Candida albicans in yeast extract-peptone-glucose medium at 257 ug/ml after 48 hrs by disc diffusion assay in presence of 150 ug/ml of congo red; type: functional; outline: as §6
Candida albicans [30] = test: Antifungal activity against Candida albicans in yeast extract-peptone-glucose medium at 257 ug/ml after 48 hrs by disc diffusion assay in presence of […]; type: functional; conditions: in the assay text read “20 ug/ml” for “150 ug/ml”; outline: as §7
Escherichia coli [31] = test: Antibacterial activity against Escherichia coli harboring ampicillin-resistance gene encoding plasmid at 257 ug/ml after 24 hrs by disc diffusion assay; type: functional; conditions: read-out: DIZ; outline: as §2
Candida albicans [32] = test: Antifungal activity against Candida albicans in yeast extract-peptone-glucose medium at 257 ug/ml after 48 hrs by disc diffusion assay in presence of 0.01% of sodium dodecylsulphate; type: functional; conditions: read-out: DIZ; outline: as §6
Candida albicans [33] = test: Antifungal activity against Candida albicans in yeast extract-peptone-glucose medium at 257 ug/ml after 48 hrs by disc diffusion assay; type: functional; conditions: read-out: DIZ; outline: as §5
Candida albicans [34] = test: Antifungal activity against Candida albicans in yeast extract-peptone-glucose medium at 257 ug/ml after 48 hrs by disc diffusion assay in presence of 100 ug/ml of calcofluor white; type: functional; outline: as §6

**Q.** For `O=C(C(=O)N1CCCCC1)c1cn(CCCCCCn2cc(C(=O)C(=O)N3CCCCC3)c3ccccc32)c2ccccc12`, which zone of inhibition at 238 µg/mL (Candida albicans [1]) is on record?
**A.** 6.5 mm

**Q.** And the “diameter of the inhibition zone (DIZ)” value (Candida albicans [2])?
**A.** 6 mm

**Q.** And the zone of inhibition at 238 µg/mL (Escherichia coli [3])?
**A.** 7.5 mm

**Q.** What about the zone of inhibition at 238 µg/mL (Candida albicans [4]) of the same compound?
**A.** 6.5 mm

**Q.** What about the “diameter of the inhibition zone (DIZ)” value (Candida albicans [5]) of the same compound?
**A.** 5.5 mm

**Q.** How did the “diameter of the inhibition zone (DIZ)” value (Candida albicans [6]) turn out when `O=C(C(=O)N1CCCC1)c1cn(Cc2ccc(Cn3cc(C(=O)C(=O)N4CCCC4)c4ccccc43)cc2)c2ccccc12` was run?
**A.** 7 mm

**Q.** What about the “diameter of the inhibition zone (DIZ)” value (Candida albicans [7]) of the same compound?
**A.** 7 mm

**Q.** And the zone of inhibition at 187 µg/mL (Candida albicans [8])?
**A.** 7.5 mm

**Q.** And the zone of inhibition at 187 µg/mL (Escherichia coli [9])?
**A.** 7 mm

**Q.** What about the “diameter of the inhibition zone (DIZ)” value (Candida albicans [10]) of the same compound?
**A.** 6.5 mm

**Q.** What about the zone of inhibition at 187 µg/mL (Candida albicans [11]) of the same compound?
**A.** 8 mm

**Q.** What does the source list for `O=C(C(=O)N1CCCC1)c1cn(CCCCCCn2cc(C(=O)C(=O)N3CCCC3)c3ccccc32)c2ccccc12`?
**A.** diameter of the inhibition zone (DIZ) (Candida albicans [12]): 10.5 mm; zone of inhibition at 545 µg/mL (Candida albicans [13]): 14.5 mm; zone of inhibition at 545 µg/mL (Candida albicans [14]): 15.5 mm; diameter of the inhibition zone (DIZ) (Candida albicans [15]): 11 mm; diameter of the inhibition zone (DIZ) (Candida albicans [16]): 12.5 mm; zone of inhibition at 545 µg/mL (Escherichia coli [17]): 11.5 mm

**Q.** How did the zone of inhibition at 600 µg/mL (Candida albicans [18]) turn out when `O=C(NCc1ccccc1)C(=O)c1cn(Cc2ccc(Cn3cc(C(=O)C(=O)NCc4ccccc4)c4ccccc43)cc2)c2ccccc12` was run?
**A.** 12.5 mm

**Q.** What about the “diameter of the inhibition zone (DIZ)” value (Candida albicans [19]) of the same compound?
**A.** 11.5 mm

**Q.** What about the zone of inhibition at 600 µg/mL (Candida albicans [20]) of the same compound?
**A.** 12.5 mm

**Q.** And the “diameter of the inhibition zone (DIZ)” value (Candida albicans [21])?
**A.** 10.5 mm

**Q.** What about the IC50 (Candida albicans [22]) of the same compound?
**A.** 0.02 mM

**Q.** What about the “diameter of the inhibition zone (DIZ)” value (Candida albicans [23]) of the same compound?
**A.** 11 mm

**Q.** What about the zone of inhibition at 600 µg/mL (Escherichia coli [24]) of the same compound?
**A.** 9 mm

**Q.** `O=C(C(=O)N1CCOCC1)c1cn(CCCCCCn2cc(C(=O)C(=O)N3CCOCC3)c3ccccc32)c2ccccc12` was tested. Which zone of inhibition at 357 µg/mL (Candida albicans [25]) did it give?
**A.** 5.5 mm

**Q.** What about the “diameter of the inhibition zone (DIZ)” value (Candida albicans [26]) of the same compound?
**A.** 6.5 mm

**Q.** And the “diameter of the inhibition zone (DIZ)” value (Candida albicans [27])?
**A.** 6.5 mm

**Q.** What about the zone of inhibition at 357 µg/mL (Escherichia coli [28]) of the same compound?
**A.** 7.5 mm

**Q.** Which “diameter of the inhibition zone (DIZ)” value (Candida albicans [29]) does the source give for `O=C(C(=O)N1CCCC1)c1cn(CCCn2cc(C(=O)C(=O)N3CCCC3)c3cc(Br)ccc32)c2ccc(Br)cc12` here?
**A.** 11.5 mm

**Q.** And the “diameter of the inhibition zone (DIZ)” value (Candida albicans [30])?
**A.** 12 mm

**Q.** And the zone of inhibition at 257 µg/mL (Escherichia coli [31])?
**A.** 13.5 mm

**Q.** What about the zone of inhibition at 257 µg/mL (Candida albicans [32]) of the same compound?
**A.** 11.5 mm

**Q.** What about the zone of inhibition at 257 µg/mL (Candida albicans [33]) of the same compound?
**A.** 11.5 mm

**Q.** What about the “diameter of the inhibition zone (DIZ)” value (Candida albicans [34]) of the same compound?
**A.** 11.5 mm

**Q.** And the IC50 (Candida albicans [22])?
**A.** 29.2 mM

From ChEMBL document CHEMBL1777792, “Synthesis and evaluation of indole-based new scaffolds for antimicrobial activities--identification of promising candidates” (Bioorg Med Chem Lett, 2011)
